Assay outcomes (PubChem)
DAGLB inh = diacylglycerol lipase beta (human) inhibition; Q8NCG7; HEK293T DAGLB membrane lysate, EnzChek fluorogenic substrate; inhibition, % at 5.17 µM; 0.059% of 340,000 active; AID 504411; in the data active = inhibition above about 34%
Target sequence (Q8NCG7 whole entry, looked up): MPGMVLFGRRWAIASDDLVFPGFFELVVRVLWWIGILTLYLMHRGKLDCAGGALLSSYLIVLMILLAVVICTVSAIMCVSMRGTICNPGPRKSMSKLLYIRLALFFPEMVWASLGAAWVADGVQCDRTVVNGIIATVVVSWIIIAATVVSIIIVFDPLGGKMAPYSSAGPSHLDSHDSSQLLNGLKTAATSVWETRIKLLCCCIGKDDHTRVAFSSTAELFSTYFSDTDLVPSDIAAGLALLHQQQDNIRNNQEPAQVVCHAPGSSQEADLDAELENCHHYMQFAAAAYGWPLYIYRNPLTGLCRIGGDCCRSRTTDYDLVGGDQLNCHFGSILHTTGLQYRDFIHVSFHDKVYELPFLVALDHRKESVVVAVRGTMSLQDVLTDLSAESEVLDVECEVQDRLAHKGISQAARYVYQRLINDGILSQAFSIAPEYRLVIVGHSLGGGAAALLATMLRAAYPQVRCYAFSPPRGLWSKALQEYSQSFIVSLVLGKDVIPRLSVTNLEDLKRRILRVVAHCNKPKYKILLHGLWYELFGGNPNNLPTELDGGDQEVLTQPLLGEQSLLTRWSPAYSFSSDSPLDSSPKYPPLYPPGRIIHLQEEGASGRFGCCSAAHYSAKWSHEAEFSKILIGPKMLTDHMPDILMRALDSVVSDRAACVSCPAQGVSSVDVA
Ecoli rRNA inh = inhibits bacterial ribosomal RNA function over humanized ribosomes. E. coli WT GFP vs humanized-ribosome RFP mutants, fluorescence, 24 h; active compounds read low; DMSO median 0, no signal -100. GFP signal change (wild-type ribosome), % (test concentration not listed). 1.6% of 350,000 active. AID 720706;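 active = significant combined selectivity score with lowered wild-type GFP, culture density cut under 30%, mutant RFP and density less affected; inactive = any of these conditions unmet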
Cneo AK release = causes C. neoformans cell lysis. 0.2% of 360,000 active. adenylate kinase release luminescence, 4 h; normalised: neutral wells 0, clomiphene wells 100. AID 651654. lysis activity, % at 15 µM;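 active = mean lysis activity across replicates of at least 80%, whatever share of replicates individually reach that level; inactive = mean lysis activity below 80%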
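Signal: Adenylate kinase release luminescence | Assay system: Log-phase Cryptococcus neoformans yeast cells | Input: Cells at 5 × 10^6 per mL | Buffer or medium: Fresh YPD growth medium | Compound: Single dose | Schedule: Static 4 h at 37 °C with compound, 1 h detection | Controls: Clomiphene | Read-out: Luminescence rise reflecting yeast cell lysis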
iPSC survival up = enhancers of human iPSC single-cell survival; hiPSC single-cell survival, ATPlite luminescence; 100% = ROCK inhibitor wells, 0% = DMSO; survival enhancement, % at 20 µM; 0.044% of 360,000 active; AID 602274; in the data active = survival enhancement above about 18%;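 note: cells exposed to compounds for 16 hours before the ATP read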
MT1-MMP act inh = MT1-MMP (human) activation inhibition; 0.061% of 360,000 active; AID 651647; HT1080 RFP-PRO-GFP cells, GFP/RFP ratio fluorescence, overnight; percent of plate control window, DMSO zero; GFP/RFP ratio change, % at 20 µM; P50281;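 active = GFP/RFP ratio change of at least 30% with cell ATP level not reduced by more than half and red fluorescence within 50% of control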
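Assay system: HT1080 RFP-PRO-GFP cells | Dosing: 20 µM single dose, 1% DMSO | Incubation: Cells overnight before dosing, compound overnight, 37 °C, 5% CO2 | Evaluation: GFP/RFP fluorescence ratio | Control set: DMSO-only wells and HT1080 RFP-L50D-GFP cell wells as references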
SKN-1 block = blocks SKN-1 activity in C. elegans | C. elegans VP596 Pgst-4::GFP/RFP ratio, acrylamide-induced, 24 h | inhibition, % at 21.8 µM | 0.49% of 360,000 active | AID 624304;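 active = interference check ratio from 0.5 to 1.5 plus GFP to RFP signal ratio inhibition reaching or exceeding a fixed threshold, cut at about 30% in these data, passing the limit was not always enough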
A number is an active result; - = inactive; . = no result shown. This is a sample that favours compounds with a hit; in the whole collection about 1.8% have one here.

SMILES	DAGLB inh	Ecoli rRNA inh	Cneo AK release	iPSC survival up	MT1-MMP act inh	SKN-1 block
Clc1ccc(OCc2cnc(Cl)s2)cc1	-	.	.	-	-	61.3
O=C(O)CSc1cc(NS(=O)(=O)c2cccc([N+](=O)[O-])c2)c2ccccc2c1O	-	-34	-	-	-	-
CCC(=O)N1CCC2(CC1)CN(C(=O)NC1CCCC1)[C@@H](CO)c1c2c2ccc(OC)cc2n1C	.	-	.	.	.	.
CCCCNC(=S)Nc1cccc(C(C)=O)c1	-	.	-	-	-	-
O=C(CSc1nnc(COc2cccc3cccnc23)o1)N1CCCC1	-	-	.	-	-	-
COc1cc(/C=N/N2C(=O)CSC2=S)cc(Br)c1O	-	-	-	-	-	43.4
CCc1ccccc1NC(=O)c1ccc(OCc2c(C)noc2C)cc1	-	-20	-	-	-	-
O=C(C[C@@H]1CC[C@H]2[C@@H](COC[C@@H](O)CN2Cc2ccncc2)O1)NCc1ccncc1	.	-	-	.	.	.
COc1ccc(Cl)cc1NC(=O)N1CCN(c2ccccc2OC)CC1	-	-30	-	-	-	-
C[C@@H]1CN([C@@H](C)CO)C(=O)Cc2cc(NC(=O)Nc3cccc4ccccc34)ccc2O[C@@H]1CN(C)C(=O)Nc1ccccc1	.	-	-	.	.	.
CN(C)C(=O)[C@@H]1[C@@H](CO)[C@@H]2Cn3c(ccc(-c4cccnc4)c3=O)[C@@H]2N1Cc1ccccc1F	.	-	-	.	.	.
COc1ccc2c3c(n(C)c2c1)[C@H](CO)N(Cc1ccccc1)CC31CN(S(C)(=O)=O)C1	.	-	.	.	.	.
CC1=C(C(=O)N(C)C)CC(CC(=O)NCc2cccc3ccccc23)C(=O)N1CCC1=CCCCC1 (stereo not drawn)	-	-27	-	-	-	-
CCOC(=O)c1cnc2ccc(OCC)cc2c1NCCN1CCOCC1	-	-	-	-	-	-
O=C(Nc1cc(F)ccc1F)N1CCCCN2[C@@H](CO)[C@H](c3ccc(-c4cccnc4)cc3)[C@@H]2C1	.	-24	-	.	.	.
N#C/C(=C\c1ccncc1)c1nc2ccccc2o1	.	-	-	-	-	-
CC(C)CC#Cc1cnc2c(c1)C(=O)N([C@@H](C)CO)C[C@H](C)[C@@H](CN(C)C(=O)c1cnccn1)O2	.	-	-	.	.	.
C[C@@H]1CN([C@@H](C)CO)C(=O)c2cc(-c3ccc(C#N)cc3)cnc2O[C@H]1CN(C)C(=O)Nc1ccc(F)cc1	.	-	-	.	.	.
Cc1noc(C)c1NC(=O)Nc1cccc2c1O[C@@H](CN(C)S(=O)(=O)c1ccccc1)[C@@H](C)CN([C@@H](C)CO)C2=O	.	-	.	.	.	.
O=[N+]([O-])c1cc(S(=O)(=O)N2CCCC2)ccc1N/N=C/c1cccs1	-	.	-	-	-	36
C[C@H](CO)N1C[C@H](C)[C@@H](CN(C)C(=O)Nc2ccc(F)cc2)Oc2c(NS(=O)(=O)c3ccccc3)cccc2C1=O	.	-	102	.	.	.
C[C@@H]1CN([C@H](C)CO)S(=O)(=O)c2ccc(C3=CCCC3)cc2O[C@@H]1CN(C)C(=O)C1CCOCC1	.	-	-	.	.	.
C=CCn1c(C)cc(C(=O)CSc2nc3ccccc3[nH]2)c1C	-	.	.	-	-	-
O=C([C@H]1[C@H](CO)[C@H]2Cn3c(cccc3=O)[C@H]2N1Cc1ccccc1)N1CCCCC1	.	-	-	.	.	.
O=C(Nc1ccc(F)cc1)N1CCc2ccccc2C1	-	-	.	-	-	-
Cc1c(-c2nc(-c3cccnc3)no2)cccc1[N+](=O)[O-]	-	-	.	-	-	41.9
Cc1ccc(-c2c[n+](Cc3ccc(Cl)cc3)c3n2CCC3)cc1	-	.	.	-	-	-
CCCNC(=O)COC(=O)c1ccccc1C(=O)c1ccc(Cl)c([N+](=O)[O-])c1	-	-	.	20	-	-
